Measurements from different studies.
pEC50, pIC50, pKd, pKi: −log10 of the molar value.
Peroxisome proliferator-activated receptor alpha: Peroxisome proliferator-activated receptor alpha (Rattus norvegicus, UniProt P37230)
GPR84: G-protein coupled receptor 84 (GPR84, Homo sapiens, UniProt Q9NQS5)

| SMILES | target | test | conditions | endpoint | value |
| --- | --- | --- | --- | --- | --- |
| Cc1nc(-c2ccc(C(F)(F)F)cc2)sc1C(=O)NCc1ccc(OC(C)(C)C(=O)O)cc1 | Peroxisome proliferator-activated receptor alpha | reporter gene, agonist, luciferase |  | pEC50 | 5.66 |
| CC(=O)N[C@H]1CSSC[C@@H](C(=O)N[C@@H](Cc2c[nH]c3ccccc23)C(N)=O)NC(=O)[C@H](Cc2ccccc2)NC(=O)[C@H](CCCNC(=N)N)NC1=O | Melanocortin receptor 3 (MC3R, Homo sapiens, UniProt P41968) | ligand displacement, radioligand |  | pIC50 | 5.92 |
| O=c1cc(NCCc2cccs2)[nH]c(=O)[nH]1 | GPR84 | cAMP, agonist |  | pEC50 | 6.72 |
| Cc1cc2nc3c(=O)[nH]c(=O)nc-3n(C[C@H](O)[C@H](O)[C@H](O)COP(=O)(O)OP(=O)(O)OC[C@H]3O[C@@H](n4cnc5c(N)ncnc54)[C@H](O)[C@@H]3O)c2cc1C | Probable ATP-dependent RNA helicase DDX6 (Homo sapiens, UniProt P26196) | binding | lysate | pKd | 7.11 |
| CCCC[C@H](NC(=O)[C@H](CO)NC(=O)[C@H](Cc1ccc(O)cc1)NC(=O)[C@H](CO)NC(C)=O)C(=O)N[C@@H](CCC(=O)O)C(=O)N[C@@H](Cc1c[nH]cn1)C(=O)N[C@@H](C)C(=O)N[C@@H](CCCNC(=N)N)C(=O)N[C@@H](Cc1c[nH]c2ccccc12)C(=O)NCC(=O)N[C@@H](CCCCN)C(=O)N1CCC[C@H]1C(=O)N[C@H](C(=O)NCC(=O)N[C@@H](CCCCN)C(=O)N[C@@H](CCCCN)C(=O)N[C@@H](CCCNC(=N)N)C(N)=O)C(C)C | Melanocyte-stimulating hormone receptor (MC1R, Homo sapiens, UniProt Q01726) | cAMP, agonist |  | pEC50 | 8.11 |
| CCC(C)N1CCCn2c1nc1c2c(=O)n(C)c(=O)n1C (centres unmarked) | Adenosine receptor A3 (ADORA3, Homo sapiens, UniProt P0DMS8) | ligand displacement, radioligand | cell membranes | pKi | < 5.00 |
| CN1CCN(c2ccc(Nc3ncc4cc(C#N)c(=O)n(C5CCCC5)c4n3)cc2)CC1 | Mitogen-activated protein kinase 8 (MAPK8, Homo sapiens, UniProt P45983) | enzyme activity, inhibitor |  | pIC50 | < 5.00 |
| CC(C)c1nc2cc(OCCCCN3CCN(c4cccc5c4OCCN5)CC3)ccc2s1 | D(2) dopamine receptor (DRD2, Homo sapiens, UniProt P14416) | cAMP, agonist, luciferase |  | pEC50 | 8.55 |
| Cc1cccc(Nc2cc(Cl)nc(SCC(=O)O)n2)c1C | Peroxisome proliferator-activated receptor alpha | reporter gene, agonist, luciferase |  | pEC50 | 5.02 |
| C=CC(=O)Nc1cc(Nc2nccc(-c3cn(C4CC4)c4ccccc34)n2)c(OC)cc1N(C)CCN(C)C | Epidermal growth factor receptor (EGFR, Homo sapiens, UniProt P00533, G719C) | enzyme activity, inhibitor, TR-FRET |  | pIC50 | 7.76 |
| CC(C)(C)c1ccc(CCNc2cc(=O)[nH]c(=O)[nH]2)cc1 | GPR84 | cAMP, agonist |  | pEC50 | 7.36 |
